Source: ChEMBL document CHEMBL1144922 (J Med Chem, 2003)

Tests used:
[1] = test system: Human immunodeficiency virus; assay: Inhibitory activity against wild type strain,HIV104pre.; type: functional, organism-based; conditions: Human immunodeficiency virus 1
How it was run: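 Activity against the wild-type strain HIV104pre was read as inhibition of HIV p24 antigen expression in peripheral blood mononuclear cells (PBMC).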

[2] = test system: MT2; assay: Cytotoxicity based on reduction of the viability of mock-infected MT-2 cells.; type: functional; conditions: Homo sapiens
How it was run: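 CC50 taken as the concentration reducing the viability of mock-infected (uninfected) MT-2 cells. Values with SD are means of at least three independent experiments; values without SD come from a single experiment.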

[3] = test system: MT2; assay: Anti-HIV activity based on inhibition of HIV-1 induced cytopathogenicity in MT-2 cells.; type: functional, cell-based; conditions: Homo sapiens
How it was run: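 IC50 from inhibition of HIV-induced cytopathic effect in MT-2 cells. Values with SD are means of at least three independent experiments; values without SD come from a single experiment.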

[4] = test system: Human immunodeficiency virus 1; assay: Anti-HIV activity against multidrug resistant HIV TM strain by inhibition of HIV p24 antigen expression in peripheral blood mononuclear cells(PBMC); type: functional, organism-based
How it was run: (§1)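 Read-out was HIV p24 antigen expression in peripheral blood mononuclear cells infected with multidrug-resistant HIV-1. Values with standard deviation are means of at least three experiments, and values without one come from a single experiment. Wild-type strain HIV104pre was the reference. Protease amino acid substitutions of each strain were characterised.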

[5] = test system: Human immunodeficiency virus 1; assay: Anti-HIV activity against multidrug resistant HIV JSL strain by inhibition of HIV p24 antigen expression in peripheral blood mononuclear cells(PBMC); type: functional, organism-based; how it was run: as §1
[6] = test system: Human immunodeficiency virus 1; assay: Anti-HIV activity against multidrug resistant HIV MM strain by inhibition of HIV p24 antigen expression in peripheral blood mononuclear cells(PBMC); type: functional, organism-based; how it was run: as §1
[7] = biological target: Human immunodeficiency virus type 1 protease (Human immunodeficiency virus 1, UniProt Q72874); assay: Inhibitory activity against HIV-1 protease
How it was run: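 Ki against HIV-1 protease. Enzyme reaction rate was obtained by SELDI-MS quantitation of the remaining parent peptide substrate.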

[8] = Selectivity index was determined as ratio of reduction of the viability of mock-infected MT-2 cells/inhibition of HIV-1 induced cytopathogenicity in MT-2 cells.; type: functional, MT2

Row | Structure (SMILES) | IC50 [1] [nM] | CC50 [2] [nM] | IC50 [3] [nM] | IC50 [4] [nM] | IC50 [5] [nM] | IC50 [6] [nM] | Ki [7] [nM] | SI [8]
1 | CC(C)CN(C[C@@H](O)[C@H](Cc1ccccc1)NC(=O)[C@@H](C[S+]([O-])c1ccc2ccccc2c1)NS(C)(=O)=O)S(=O)(=O)c1ccc(N)cc1 (some centres not stated) | 31 | 33000 | 66 | 43 | 25 | 36 | 0.1 | 500
2 | CC(C)(C)NC(=O)[C@@H]1C[C@@H]2CCCC[C@@H]2CN1C[C@@H](O)[C@H](Cc1ccccc1)NC(=O)[C@H](CC(N)=O)NC(=O)c1ccc2ccccc2n1 | 19 | 11000 | 17 | – | – | – | – | –
3 | CC(C)CN(C[C@@H](O)[C@@H](/C=C/[C@@H](C[S+]([O-])c1ccc2ccccc2c1)NS(C)(=O)=O)Cc1ccccc1)S(=O)(=O)c1ccc(N)cc1 (some centres not stated) | 180 | 8000 | 160 | > 1000 | 340 | 520 | 0.38 | 58
4 | CC(C)CN(C[C@@H](O)[C@H](Cc1ccccc1)NC(=O)O[C@H]1CCOC1)S(=O)(=O)c1ccc(N)cc1 | 20 | > 100000 | 36 | 480 | 800 | 530 | – | –
5 | CC(C)(C)NC(=O)[C@@H]1C[C@@H]2CCCC[C@@H]2CN1C[C@@H](O)[C@H](Cc1ccccc1)NC(=O)[C@@H](C[S+]([O-])c1ccc2ccccc2c1)NS(C)(=O)=O (some centres not stated) | 15 | 3900 | 9.5 | 34 | 220 | 32 | 0.12 | 410
6 | Cc1cn([C@H]2C[C@H](N=[N+]=[N-])[C@@H](CO)O2)c(=O)[nH]c1=O [ZIDOVUDINE] | 2.5 | > 100000 | 27 | 43 | 64 | 37 | – | –
7 | CC(C)(C)NC(=O)[C@@H]1C[C@@H]2CCCC[C@@H]2CN1CC(O)[C@@H](/C=C/[C@@H](CS(=O)(=O)c1ccc2ccccc2c1)NS(C)(=O)=O)Cc1ccccc1 (some centres not stated) | – | – | > 1000 | – | – | – | – | –
8 | CC(C)CN(C[C@H](O)[C@@H](/C=C/[C@@H](C[S+]([O-])c1ccc2ccccc2c1)NS(C)(=O)=O)Cc1ccccc1)S(=O)(=O)c1ccc(N)cc1 (some centres not stated) | – | – | > 1000 | – | – | – | – | –
9 | CC(C)(C)NC(=O)[C@@H]1C[C@@H]2CCCC[C@@H]2CN1CC(O)[C@@H](/C=C/[C@@H](C[S+]([O-])c1ccc2ccccc2c1)NS(C)(=O)=O)Cc1ccccc1 (some centres not stated) | – | – | > 1000 | – | – | – | – | –
